Results on three compounds are retold here after ChEMBL document CHEMBL4118285, “Synthesis and antibacterial activity of novel ketolides with 11,12-quinoylalkyl side chains” (2018).

≈ marks a conversion by molar mass, not a printed value.

Holding throughout (assay type): functional
Experiment [1] concerns Streptococcus pyogenes. Put plainly: Antibacterial activity against erythromycin-resistant Streptococcus pyogenes 11 N369 by broth microdilution method. The gist of the method: (§1)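 MIC values were determined by broth microdilution following Clinical and Laboratory Standards Institute (CLSI) recommendations.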
In general terms: Dilution methods test growth across graded concentrations, often in twofold steps.

Experiment [2] deals with Haemophilus influenzae. Put plainly: Antibacterial activity against azithromycin-sensitive Haemophilus influenzae 11P042 by broth microdilution method. The gist of the method:
(§2)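 MICs were determined by broth microdilution following CLSI recommendations, with clarithromycin and telithromycin run as reference antibiotics.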

Experiment [3] has as its system Streptococcus pneumoniae. Put plainly: Antibacterial activity against erythromycin-resistant Streptococcus pneumoniae 11 J011 by broth microdilution method. Summed up: as §1
The next experiment concerns Klebsiella pneumoniae. Nature of the experiment: Antibacterial activity against extended spectrum beta-lactamases producing Klebsiella pneumoniae ATCC 700603 by broth microdilution method. Summed up:
as §2

The next experiment concerns Escherichia coli. Nature of the experiment: Antibacterial activity against extended spectrum beta-lactamases non-producing Escherichia coli ATCC 25922 by broth microdilution method. Summed up:
as §2

Experiment [4] has as its system Streptococcus pyogenes. Put plainly: Antibacterial activity against methicillin-resistant Streptococcus pyogenes 12-1 by broth microdilution method. Summed up: as §1
For experiment [5], the system named is Staphylococcus epidermidis. Nature of the experiment: Antibacterial activity against methicillin-sensitive Staphylococcus epidermidis ATCC 12228 by broth microdilution method. The gist of the method: as §2
Experiment [6] relates to Staphylococcus aureus. Nature of the experiment: Antibacterial activity against methicillin-sensitive Staphylococcus aureus 11B122 by broth microdilution method. The gist of the method:
as §2

Experiment [7] concerns Staphylococcus aureus. Nature of the experiment: Antibacterial activity against methicillin-resistant Staphylococcus aureus ATCC 33591 by broth microdilution method. The gist of the method:
as §1

In experiment [8] the test system is Streptococcus pyogenes. Nature of the experiment: Antibacterial activity against […] Streptococcus pyogenes 12-8 by broth microdilution method. The gist of the method: as §2
Experiment [9] has as its system Moraxella catarrhalis. Put plainly: Antibacterial activity against clarithromycin-resistant Moraxella catarrhalis 12-2 by broth microdilution method. Summed up: as §1
Experiment [10] deals with Streptococcus pyogenes. Nature of the experiment: Antibacterial activity against erythromycin-sensitive Streptococcus pyogenes 11L264 by broth microdilution method. Summed up:
as §2

In experiment [11] the test system is Staphylococcus epidermidis. Put plainly: Antibacterial activity against methicillin-resistant Staphylococcus epidermidis 11C176 by broth microdilution method. The gist of the method:
as §1

Experiment [12] relates to Haemophilus influenzae. Nature of the experiment: Antibacterial activity against azithromycin-resistant Haemophilus influenzae 11Q373 by broth microdilution method. Summed up: as §1
For experiment [13], the system named is Staphylococcus aureus. Nature of the experiment: Antibacterial activity against methicillin-resistant Staphylococcus aureus 11B117 by broth microdilution method. Summed up:
as §1

Experiment [14] has as its system Staphylococcus epidermidis. Put plainly: Antibacterial activity against methicillin-resistant Staphylococcus epidermidis 13-3 by broth microdilution method. The gist of the method: as §1
For experiment [15], the system named is Staphylococcus aureus. Put plainly: Antibacterial activity against methicillin-sensitive Staphylococcus aureus ATCC 29213 by broth microdilution method. Summed up:
as §2

Experiment [16] deals with Staphylococcus epidermidis. Put plainly: Antibacterial activity against methicillin-sensitive Staphylococcus epidermidis 11X315 by broth microdilution method. Summed up:
as §1

Experiment [17] deals with Moraxella catarrhalis. Nature of the experiment: Antibacterial activity against clarithromycin-sensitive Moraxella catarrhalis 12-1 by broth microdilution method. The gist of the method:
as §2

Another experiment has as its system Pseudomonas aeruginosa. Put plainly: Antibacterial activity against Pseudomonas aeruginosa ATCC 27853 by broth microdilution method. Summed up: as §2
The subject of experiment [18] is Streptococcus pneumoniae. Put plainly: Antibacterial activity against erythromycin-sensitive Streptococcus pneumoniae 11G364 by broth microdilution method. The gist of the method:
as §2

As for `CC[C@H]1OC(=O)[C@H](C)C(=O)[C@H](C)[C@@H](O[C@@H]2O[C@H](C)C[C@H](N(C)C)[C@H]2O)[C@](C)(OC)C[C@@H](C)C(=O)[C@H](C)[C@H]2N(CCCCn3cnc(-c4cccnc4)c3)C(=O)O[C@]12C` [TELITHROMYCIN], the MIC in the experiment with Streptococcus pyogenes [1] is 0.125 µg/mL (≈ 0.154 µM); in the experiment with Haemophilus influenzae [2], 1 µg/mL (≈ 1.23 µM); in the experiment with Streptococcus pneumoniae [3] it was 0.031 µg/mL (≈ 0.0382 µM); with Klebsiella pneumoniae it was 64 µg/mL (≈ 78.8 µM); against Escherichia coli, 8 µg/mL (≈ 9.85 µM); with Streptococcus pyogenes [4] it was greater than 256 µg/mL. Moreover, the MIC in experiment [5] is 0.015 µg/mL (≈ 0.0185 µM); with Staphylococcus aureus [6], 0.062 µg/mL (≈ 0.0764 µM); in the experiment on Staphylococcus aureus [7], greater than 256 µg/mL; against Streptococcus pyogenes [8] it was 0.03 µg/mL (≈ 0.0369 µM); against Moraxella catarrhalis [9], greater than 256 µg/mL; in the experiment with Streptococcus pyogenes [10] it was 0.008 µg/mL (≈ 0.00985 µM). Moreover, the MIC in experiment [11] is 0.031 µg/mL (≈ 0.0382 µM); with Haemophilus influenzae [12] it was 4 µg/mL (≈ 4.93 µM); against Staphylococcus aureus [13], greater than 64 µg/mL; in experiment [14], greater than 256 µg/mL; against Staphylococcus aureus [15], 0.015 µg/mL (≈ 0.0185 µM); in experiment [16], 0.062 µg/mL (≈ 0.0764 µM). For the same compound, the MIC against Moraxella catarrhalis [17] is 0.125 µg/mL (≈ 0.154 µM); against Pseudomonas aeruginosa, 32 µg/mL (≈ 39.4 µM); against Streptococcus pneumoniae [18], 0.016 µg/mL (≈ 0.0197 µM).
Regarding `CC[C@H]1OC(=O)[C@H](C)C(=O)[C@H](C)[C@@H](O[C@@H]2O[C@H](C)C[C@H](N(C)C)[C@H]2O)[C@](C)(OC)C[C@@H](C)C(=O)[C@H](C)[C@H]2N(CCCOc3cnc4ccccc4c3)C(=O)O[C@]12C`, the MIC in the experiment on Streptococcus pyogenes [1] was found to be 1 µg/mL (≈ 1.25 µM); in the experiment on Haemophilus influenzae [2], 1 µg/mL (≈ 1.25 µM); against Streptococcus pneumoniae [3], 0.062 µg/mL (≈ 0.0777 µM); against Staphylococcus aureus [6], 0.125 µg/mL (≈ 0.157 µM); in the experiment on Streptococcus pyogenes [10], 0.008 µg/mL (≈ 0.01 µM); in [11] it was 0.25 µg/mL (≈ 0.313 µM). The MIC in the experiment on Haemophilus influenzae [12] was 8 µg/mL (≈ 10 µM); in the experiment with Staphylococcus aureus [13] it was greater than 64 µg/mL; in experiment [16] it was 0.062 µg/mL (≈ 0.0777 µM); against Streptococcus pneumoniae [18] it was no more than 0.004 µg/mL.
`CC[C@H]1OC(=O)[C@H](C)[C@@H](O[C@H]2C[C@@](C)(OC)[C@@H](O)[C@H](C)O2)[C@H](C)[C@@H](O[C@@H]2O[C@H](C)C[C@H](N(C)C)[C@H]2O)[C@](C)(OC)C[C@@H](C)C(=O)[C@H](C)[C@@H](O)[C@]1(C)O` [CLARITHROMYCIN]: the MIC is greater than 64 µg/mL in the experiment with Streptococcus pyogenes [1]; 8 µg/mL (≈ 10.7 µM) in the experiment with Haemophilus influenzae [2]; 64 µg/mL (≈ 85.6 µM) with Streptococcus pneumoniae [3]; 128 µg/mL (≈ 171 µM) in the experiment on Klebsiella pneumoniae; 16 µg/mL (≈ 21.4 µM) against Escherichia coli; 128 µg/mL (≈ 171 µM) against Streptococcus pyogenes [4]. In addition, the MIC in [5] was 0.06 µg/mL (≈ 0.0802 µM); against Staphylococcus aureus [6], 0.031 µg/mL (≈ 0.0414 µM); in the experiment with Staphylococcus aureus [7], greater than 256 µg/mL; against Streptococcus pyogenes [8] it was 0.03 µg/mL (≈ 0.0401 µM); with Moraxella catarrhalis [9], greater than 256 µg/mL; against Streptococcus pyogenes [10], 0.016 µg/mL (≈ 0.0214 µM). The MIC is greater than 64 µg/mL in [11]; 8 µg/mL (≈ 10.7 µM) in the experiment with Haemophilus influenzae [12]; greater than 64 µg/mL against Staphylococcus aureus [13]; greater than 256 µg/mL in [14]; 0.12 µg/mL (≈ 0.16 µM) with Staphylococcus aureus [15]; 0.125 µg/mL (≈ 0.167 µM) in [16]. The MIC stood at 0.008 µg/mL (≈ 0.0107 µM) in the experiment with Moraxella catarrhalis [17], 128 µg/mL (≈ 171 µM) in the experiment on Pseudomonas aeruginosa and 0.031 µg/mL (≈ 0.0414 µM) in the experiment on Streptococcus pneumoniae [18].
